Source: ChEMBL document CHEMBL1629475, “Synthesis of new chalcone derivatives containing a rhodanine-3-acetic acid moiety with potential anti-bacterial activity” (2010)
≈ marks a conversion by molar mass, not a printed value. Calls of active or inactive are those of the source. The rule behind the calls is not given here.

Legend:
Staphylococcus aureus [1] = assay: Antibacterial activity against Staphylococcus aureus KCTC 209 after 20 hrs by twofold serial dilution technique; type: functional; settings: KCTC 209, 20 h
Method in brief: (§1)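 Inoculum was 10⁵ CFU/mL. MIC was read after 20 h at 37 °C. The MRSA and QRSA strains were multidrug-resistant clinical isolates. Oxacillin and norfloxacin served as positive controls.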

Staphylococcus aureus [2] = assay: Antibacterial activity against Staphylococcus aureus KCTC 503 after 20 hrs by twofold serial dilution technique; type: functional; settings: KCTC 503, 20 h; method in brief: as §1
Escherichia coli [3] = assay: Antibacterial activity against Escherichia coli 1924 after 20 hrs by twofold serial dilution technique; type: functional; settings: Escherichia coli, 1924, 20 h; method in brief: as §1
Staphylococcus aureus [4] = assay: Antibacterial activity against Staphylococcus aureus RN 4220 after 20 hrs by twofold serial dilution technique; type: functional; settings: RN 4220, 20 h; method in brief: as §1
Streptococcus mutans [5] = assay: Antibacterial activity against Streptococcus mutans KCTC 3289 after 20 hrs by twofold serial dilution technique; type: functional; settings: KCTC 3289, 20 h
Method in brief: (§2)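 Inoculum was 10⁵ CFU/mL, and MIC was read after incubation at 37 °C for 20 h. Oxacillin and norfloxacin were the positive controls.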

Escherichia coli [6] = assay: Antibacterial activity against Escherichia coli 1924 at 64 ug/ml; type: functional, organism-based
Escherichia coli [7] = assay: Antibacterial activity against Escherichia coli 1356 after 20 hrs by twofold serial dilution technique; type: functional; settings: Escherichia coli, 1356, 20 h; method in brief: as §1
Streptococcus mutans [8] = assay: Antibacterial activity against Streptococcus mutans KCTC 3065 after 20 hrs by twofold serial dilution technique; type: functional; settings: KCTC 3065, 20 h; method in brief: as §2
Escherichia coli [9] = assay: Antibacterial activity against Escherichia coli 1356 at 64 ug/ml; type: functional, organism-based
Staphylococcus aureus [10] = assay: Antibacterial activity against Staphylococcus aureus MRSA CCARM 3167 after 20 hrs by twofold serial dilution technique; type: functional; settings: MRSA CCARM 3167, 20 h; method in brief: as §1
Staphylococcus aureus [11] = assay: Antibacterial activity against Staphylococcus aureus QRSA CCARM 3505 after 20 hrs by twofold serial dilution technique; type: functional; settings: QRSA CCARM 3505, 20 h; method in brief: as §1
Staphylococcus aureus [12] = assay: Antibacterial activity against Staphylococcus aureus QRSA CCARM 3519 after 20 hrs by twofold serial dilution technique; type: functional; settings: QRSA CCARM 3519, 20 h; method in brief: as §1
Staphylococcus aureus [13] = assay: Antibacterial activity against Staphylococcus aureus MRSA CCARM 3506 after 20 hrs by twofold serial dilution technique; type: functional; settings: MRSA CCARM 3506, 20 h; method in brief: as §1
Staphylococcus aureus [14] = assay: Antibacterial activity against Staphylococcus aureus KCTC 209 at 64 ug/ml; type: functional, organism-based
Streptococcus mutans [15] = assay: Antibacterial activity against Streptococcus mutans KCTC 3289 at 64 ug/ml; type: functional, organism-based
Streptococcus mutans [16] = assay: Antibacterial activity against Streptococcus mutans KCTC 3065 at 64 ug/ml; type: functional, organism-based
Staphylococcus aureus [17] = assay: Antibacterial activity against Staphylococcus aureus RN 4220 at 64 ug/ml; type: functional, organism-based
Staphylococcus aureus [18] = assay: Antibacterial activity against Staphylococcus aureus KCTC 503 at 64 ug/ml; type: functional, organism-based

Row | MIC (Staphylococcus aureus [1]) [µg/mL] | MIC (Staphylococcus aureus [2]) [µg/mL] | MIC (Escherichia coli [3]) [µg/mL] | MIC (Staphylococcus aureus [4]) [µg/mL] | MIC (Streptococcus mutans [5]) [µg/mL] | MIC (Escherichia coli [7]) [µg/mL] | MIC (Streptococcus mutans [8]) [µg/mL] | MIC (Staphylococcus aureus [10]) [µg/mL] | MIC (Staphylococcus aureus [11]) [µg/mL] | MIC (Staphylococcus aureus [12]) [µg/mL] | MIC (Staphylococcus aureus [13]) [µg/mL] | Structure (SMILES) | Activity (Escherichia coli [6]) | Activity (Escherichia coli [9]) | Activity (Staphylococcus aureus [14]) | Activity (Streptococcus mutans [15]) | Activity (Streptococcus mutans [16]) | Activity (Staphylococcus aureus [17]) | Activity (Staphylococcus aureus [18])
1 | > 64 | > 64 | > 64 | > 64 | > 64 | > 64 | > 64 |  |  |  |  | COCOc1ccc(C(=O)/C=C/c2ccc(/C=C3/SC(=S)N(CC(=O)O)C3=O)cc2)cc1 | inactive | inactive |  |  |  |  | 
2 | 4 (≈ 8.19 µM) | 4 (≈ 8.19 µM) | > 64 | 4 (≈ 8.19 µM) | 4 (≈ 8.19 µM) | > 64 | 4 (≈ 8.19 µM) | 4 (≈ 8.19 µM) | 4 (≈ 8.19 µM) | 4 (≈ 8.19 µM) | 4 (≈ 8.19 µM) | O=C(O)CN1C(=O)/C(=C\c2ccc(/C=C/C(=O)c3ccc(Br)cc3)cc2)SC1=S | inactive | inactive |  |  |  |  | 
3 | 64 (≈ 150 µM) | 64 (≈ 150 µM) | > 64 | 64 (≈ 150 µM) | 64 (≈ 150 µM) | > 64 | 64 (≈ 150 µM) |  |  |  |  | O=C(O)CN1C(=O)/C(=C\c2ccc(/C=C/C(=O)c3cccc(F)c3)cc2)SC1=S | inactive | inactive |  |  |  |  | 
4 | 4 (≈ 9.14 µM) | 4 (≈ 9.14 µM) | > 64 | 4 (≈ 9.14 µM) | 8 (≈ 18.3 µM) | > 64 | 4 (≈ 9.14 µM) | 4 (≈ 9.14 µM) | 4 (≈ 9.14 µM) | 4 (≈ 9.14 µM) | 4 (≈ 9.14 µM) | Cc1ccc(C(=O)/C=C/c2ccc(/C=C3/SC(=S)N(CC(=O)O)C3=O)cc2)c(C)c1 | inactive | inactive |  |  |  |  | 
5 | > 64 | > 64 | > 64 | > 64 | > 64 | > 64 | > 64 |  |  |  |  | O=C(O)CN1C(=O)CSC1=S [RHODANINE-3-ACETIC ACID] | inactive | inactive | inactive | inactive | inactive | inactive | inactive
6 | 4 (≈ 9.36 µM) | 4 (≈ 9.36 µM) | > 64 | 4 (≈ 9.36 µM) | 4 (≈ 9.36 µM) | > 64 | 4 (≈ 9.36 µM) | 4 (≈ 9.36 µM) | 4 (≈ 9.36 µM) | 4 (≈ 9.36 µM) | 4 (≈ 9.36 µM) | O=C(O)CN1C(=O)/C(=C\c2ccc(/C=C/C(=O)c3ccc(F)cc3)cc2)SC1=S | inactive | inactive |  |  |  |  | 
7 | 32 (≈ 78.1 µM) | 32 (≈ 78.1 µM) | > 64 | 32 (≈ 78.1 µM) | 64 (≈ 156 µM) | > 64 | 64 (≈ 156 µM) |  |  |  |  | O=C(O)CN1C(=O)/C(=C\c2ccc(/C=C/C(=O)c3ccccc3)cc2)SC1=S | inactive | inactive |  |  |  |  | 
8 | 4 (≈ 9.01 µM) | 4 (≈ 9.01 µM) | > 64 | 4 (≈ 9.01 µM) | 4 (≈ 9.01 µM) | > 64 | 4 (≈ 9.01 µM) | 4 (≈ 9.01 µM) | 4 (≈ 9.01 µM) | 4 (≈ 9.01 µM) | 4 (≈ 9.01 µM) | O=C(O)CN1C(=O)/C(=C\c2ccc(/C=C/C(=O)c3ccc(Cl)cc3)cc2)SC1=S | inactive | inactive |  |  |  |  | 
9 | > 64 | > 64 | > 64 | > 64 | > 64 | > 64 | > 64 |  |  |  |  | O=C(O)CN1C(=O)/C(=C\c2ccc(/C=C/C(=O)c3ccccc3Cl)cc2)SC1=S | inactive | inactive | inactive | inactive | inactive | inactive | inactive

Row | Structure (SMILES) | MIC (Staphylococcus aureus [1]) [µg/mL] | MIC (Staphylococcus aureus [2]) [µg/mL] | MIC (Escherichia coli [3]) [µg/mL] | MIC (Staphylococcus aureus [4]) [µg/mL] | MIC (Streptococcus mutans [5]) [µg/mL] | MIC (Escherichia coli [7]) [µg/mL] | MIC (Streptococcus mutans [8]) [µg/mL] | MIC (Staphylococcus aureus [10]) [µg/mL] | MIC (Staphylococcus aureus [11]) [µg/mL] | MIC (Staphylococcus aureus [12]) [µg/mL] | MIC (Staphylococcus aureus [13]) [µg/mL] | Activity (Escherichia coli [6]) | Activity (Escherichia coli [9]) | Activity (Staphylococcus aureus [14]) | Activity (Streptococcus mutans [15]) | Activity (Streptococcus mutans [16]) | Activity (Staphylococcus aureus [17]) | Activity (Staphylococcus aureus [18])
10 | O=C(O)CN1C(=O)/C(=C\c2ccc(/C=C/C(=O)c3ccc(Cl)cc3Cl)cc2)SC1=S | 2 (≈ 4.18 µM) | 2 (≈ 4.18 µM) | > 64 | 2 (≈ 4.18 µM) | 2 (≈ 4.18 µM) | > 64 | 2 (≈ 4.18 µM) | 2 (≈ 4.18 µM) | 2 (≈ 4.18 µM) | 2 (≈ 4.18 µM) | 2 (≈ 4.18 µM) | inactive | inactive |  |  |  |  | 
11 | Cc1onc(-c2ccccc2)c1C(=O)N[C@@H]1C(=O)N2[C@@H]1SC(C)(C)[C@@H]2C(=O)O [OXACILLIN] | 1 (≈ 2.49 µM) | 1 (≈ 2.49 µM) | > 64 | 1 (≈ 2.49 µM) | 1 (≈ 2.49 µM) | > 64 | 1 (≈ 2.49 µM) | > 64 | 1 (≈ 2.49 µM) | 1 (≈ 2.49 µM) | > 64 |  |  |  |  |  |  | 
